# Shown are actives, neighbours in structure and some others; about 2.2% of the full set was active somewhere.
# ABHD5-PLIN5 inh = inhibitors of human ABHD5-perilipin-5 interaction | 0.78% of 360,000 active | AID 602281 | inhibition, % at 4 µM | Split G. princeps luciferase complementation, luminescence, 4 h | Q00G26+Q8WTS1;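 active means inhibition above the mean inhibition across every tested compound plus 3 SD, cut at about 22% in these data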;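 further: 0% = DMSO only wells and the 100% control is not disclosed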
# PfG6PD inh = PfG6PD (Plasmodium falciparum) enzyme inhibition | inhibition, % at 20 µM | PfGluPho enzyme, NADPH resazurin-diaphorase fluorescence | AID 504690 | 0.78% of 350,000 active;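 active means inhibition reaching at least a set limit at 20 µM in the primary screen, cut at about 59% in these data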;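 further: 0% = DMSO wells with substrate and 100% = DMSO wells lacking glucose-6-phosphate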
# HKDC1 inhibitor = inhibitors of human hexokinase HKDC1 | Q2TB90 | recombinant HKDC1, G6PDH/diaphorase resazurin coupled fluorescence | inhibition, % at 20 µM | 0.16% of 340,000 active | AID 493160;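 active means inhibition above about 35% when tested at 20 µM, limit read from the data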;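 further: plate controls were DMSO wells with enzyme for no effect and DMSO wells lacking enzyme for full effect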
#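 Test system: recombinant HKDC1 (HK5) hexokinase enzyme, produced in-house; Amount: enzyme 5 µg/mL final; Buffer or medium: Tris pH 8.0 buffer with MgCl2, Tween-20, BSA, BME; Reagent: glucose and ATP substrates; Doses: 20 µM test compound, 1% DMSO; Incubation: 90 min reaction incubation at room temperature, dark; Detection: resorufin fluorescence at 613 nm.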
# Granule exo inh = blocks lytic granule exocytosis; TALL-104 LAMP-1 surface exposure, flow cytometry; cells stimulated with thapsigargin and PMA; inhibition, % at 10 µM; 0.66% of 360,000 active; AID 651702;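 active means inhibition above about 55%, limit read from the data; inconclusive means no clear call, values can overlap the other calls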
# HKDC1 act conf = HKDC1 (human) activation, single-dose confirmed | 14% of 740 active | inhibition, % at 20 µM | AID 504708 | shares compounds with HKDC1 inhibitor | recombinant HKDC1, G6PDH/diaphorase resazurin fluorescence; stronger effect = lower value;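 active means inhibition at or below a set negative limit, negative inhibition meaning the enzyme was activated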
# PfG6PD confirm = PfG6PD inhibition, single-dose confirmed. 34% of 2,400 active. inhibition, % at 20 µM. shares compounds with PfG6PD inh. AID 504753. recombinant PfGluPho, NADPH-diaphorase-resazurin fluorescence;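 active means inhibition of at least 50% at 20 µM in any single replicate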;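 further: 0% = DMSO with substrate and 100% = DMSO lacking glucose-6-phosphate substrate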
# Diaph ctr 10uM = inhibits diaphorase or oxidizes, flagging false PfG6PD hits; shares compounds with PfG6PD inh; diaphorase-coupled resazurin reduction, fluorescence, NADPH 10 uM; inhibition, % at 20 µM; 39% of 820 active; AID 504862;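 active means average inhibition reaching 50% or more with the compound at 20 µM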;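 further: resorufin red fluorescence formed as diaphorase reduces resazurin using NADPH; 0% = DMSO with enzyme and 100% = DMSO without enzyme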
# Diaphorase 30uM = diaphorase inhibition or oxidation at 30 uM NADPH; shares compounds with PfG6PD inh; Diaphorase/resazurin coupled assay, resorufin fluorescence; inhibition, % at 20 µM; 29% of 820 active; AID 504863;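 active means inhibition averaging 50% or more, tested at 20 µM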;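 further: 0% = DMSO with enzyme and 100% = DMSO wells lacking diaphorase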
# ABHD5-PLIN5 conf = confirmation of human ABHD5-PLIN5 interaction inhibitors; inhibition, % at 4 µM; AID 651612; biochemical ABHD5-PLIN5 interaction, luminescence; 67% of 2,200 active; shares compounds with ABHD5-PLIN5 inh; in the data active means inhibition above about 23%;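 further: 0% = DMSO vehicle wells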
# HNF4 counter = HNF4 split-luciferase signal hit, counter-screen; 77% of 2,200 active; shares compounds with ABHD5-PLIN5 inh; inhibition, % at 4 µM; HNF4 dimerization, luminescence, biochemical;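 active means mean inhibition across replicate wells exceeding the computed hit threshold, cut at about 13% in these data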;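 further: light from luciferase halves that rejoin when HNF4 fusion proteins dimerize; 0% = DMSO only wells and the 100% control is not given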
# Starred values were filed as active, the others as inactive; ? = inconclusive; . = not tested or not shown.
SMILES,ABHD5-PLIN5 inh,PfG6PD inh,HKDC1 inhibitor,Granule exo inh,HKDC1 act conf,PfG6PD confirm,Diaph ctr 10uM,Diaphorase 30uM,ABHD5-PLIN5 conf,HNF4 counter
O=C(O)c1ccc2c(c1)C(=O)N(c1cccc(-c3nc4ccccc4s3)c1)C2=O,0.6,-24.8,33.5,2.9,-10.6,.,.,.,.,.
CC1(C)CC2CC(C)(CN2C(=O)Cc2ccccc2)C1 (configuration not stated),3.6,0.1,-2.9,-1.0,.,.,.,.,.,.
COc1ccc(CN2C=C3C(=O)C(C)(OC(=O)CCc4ccccc4)C(=O)C=C3C=C2c2ccc(C#N)cc2)cc1 (configuration not stated),-11.7,51.8,30.4,0.6,.,.,.,.,.,.
CN(C)c1ccc(Cc2cc3c(O)ccc(O)c3cc(Cc3ccc(N(C)C)cc3)c2=O)cc1,87.3*,113.3*,60.4*,103.6*,44.7,83.5*,11.1,3.7,94.9*,47.2*
Cc1nc([N+](=O)[O-])c(Br)n1Cc1ccc(Cl)c(Cl)c1,23.5*,6.0,35.0,-3.1,53.8,.,.,.,35.4*,38.4*
COc1ccc(C(C)=O)cc1CSc1nnc(-c2ccncc2)n1C,11.2,-4.5,-2.5,3.8,.,.,.,.,.,.
COc1cc(N=c2ssnc2Cl)cc(OC)c1OC,61.0*,83.2*,-99.8,99.3*,-45.9*,68.3*,-25.9,-22.0,67.8*,103.2*
O=C1C(=C(I)I)c2ccccc2-c2ccccc21,43.3*,103.6*,60.7*,103.3*,31.7,60.5*,60.7*,70.1*,101.2*,101.8*
COC1=CC(=O)C(C2CC(=O)c3c(O)cc(O)cc3O2)=CC1=O (configuration not stated),28.6*,124.1*,59.8*,67.1*,39.8,.,.,.,82.3*,92.8*
Cc1ccc(SC2=C(Sc3ccc(C)cc3)C(=O)c3ccccc3C2=O)cc1,25.4*,90.1*,66.0*,93.0*,69.0,62.2*,20.3,-1.2,63.3*,12.5*
CC[n+]1c(/C=C2\Sc3ccccc3N2C)ccc2cccc(C)c21,24.0*,20.4,-40.2,67.5*,-37.8*,.,.,.,23.3*,26.1*
Cc1ccccc1OCCCN1C(=O)C(=O)c2cccc(C)c21,27.5*,36.5,36.8*,6.4,-6.2,.,.,.,49.0*,47.8*
COc1ccc2c(c1)/C(=C\c1cccc(/C=C3/C(=O)Nc4ccc(OC)cc43)n1)C(=O)N2,50.6*,22.3,36.7*,16.5,24.2,.,.,.,100.4*,98.4*
CC1C/C(=C/c2ccncc2)C(=O)/C(=C/c2ccncc2)C1 (configuration not stated),96.0*,9.0,43.5*,?,-4.5,.,.,.,103.3*,105.6*
O=C(CSc1nnc(-c2cccnc2)s1)Nc1ccnc2ccccc12,0.7,28.3,34.9,0.0,17.8,.,.,.,.,.
Cc1cc(C)cc(C(=O)NCCC(=O)NCc2cc(=O)n(C)c(=O)n2C)c1,-1.0,8.2,-5.6,3.0,.,.,.,.,.,.
CCCN1CCC(CCOc2ccccc2)(C(=O)OCC)CC1,-9.0,-1.5,1.4,-0.3,.,.,.,.,.,.
Cc1ccc(C(=O)c2coc3c2C(=O)C(=O)c2ccccc2-3)cc1,85.1*,110.0*,57.1*,11.0,28.6,109.8*,93.3*,100.5*,93.6*,64.6*
Cc1oc2c(c1C(=O)c1ccc(Cl)cc1)C(=O)C(=O)c1ccccc1-2,54.7*,116.7*,54.6*,104.0*,46.1,88.3*,83.3*,77.5*,80.5*,34.7*
Cc1ccc(NC(=O)C2CCCN(S(=O)(=O)c3c(C)noc3C)C2)c(Br)c1 (configuration not stated),14.1,-1.3,-8.8,-0.1,.,.,.,.,.,.
COC(=O)C1CCN(C(=O)COC(=O)c2cc(-c3cccs3)nn2-c2ccccc2)CC1,-4.5,2.6,-3.3,1.9,.,.,.,.,.,.
O=C(O)/C=C(/c1ccccc1)C(F)(F)F,0.9,-10.4,-5.1,-2.3,.,.,.,.,.,.

# Assay outcomes deposited in PubChem by several laboratories.
